# S100A4 MyoIIA: S100A4-myosin IIA interaction inhibition | S100A4/TAMRA-MyoIIA peptide fluorescence polarization | P26447 | 360,000 compounds, 0.14% hits | AID 652163 | inhibition, % at 10.7 µM;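 active = mean inhibition of at least 70% across replicates, with every replicate also reaching that level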
#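 System – human S100A4 monomer protein, biochemical binding assay · Buffer or medium – Calcium-containing HEPES buffer, pH 7.2 · Timing – 5 min between mix addition and reading · Also added – TAMRA-labelled myosin IIA heavy-chain peptide probe, 5 nM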
# CDK5 inh: inhibitors of human CDK5/p35 kinase | Q00535+Q15078 | Recombinant CDK5/p35, ADP-Glo luminescence, 60 min | inhibition, % at 10 µM | 330,000 compounds, 0.01% hits;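 active = highest replicate inhibition of at least 50% and at least 75% of replicates reaching 50%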;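 note: plate controls were DMSO neutral control for no effect and GW8510 at 10 µM for full effect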
# Target sequence (Q00535 whole entry, looked up): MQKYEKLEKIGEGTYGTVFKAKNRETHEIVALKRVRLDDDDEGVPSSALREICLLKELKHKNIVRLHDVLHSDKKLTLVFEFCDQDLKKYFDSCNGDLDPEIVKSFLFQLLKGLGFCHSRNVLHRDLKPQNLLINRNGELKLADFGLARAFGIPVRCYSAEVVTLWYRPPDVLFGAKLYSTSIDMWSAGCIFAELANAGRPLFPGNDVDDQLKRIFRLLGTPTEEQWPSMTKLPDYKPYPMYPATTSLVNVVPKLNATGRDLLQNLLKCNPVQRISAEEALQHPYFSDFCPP
# Target sequence (Q15078 whole entry, looked up): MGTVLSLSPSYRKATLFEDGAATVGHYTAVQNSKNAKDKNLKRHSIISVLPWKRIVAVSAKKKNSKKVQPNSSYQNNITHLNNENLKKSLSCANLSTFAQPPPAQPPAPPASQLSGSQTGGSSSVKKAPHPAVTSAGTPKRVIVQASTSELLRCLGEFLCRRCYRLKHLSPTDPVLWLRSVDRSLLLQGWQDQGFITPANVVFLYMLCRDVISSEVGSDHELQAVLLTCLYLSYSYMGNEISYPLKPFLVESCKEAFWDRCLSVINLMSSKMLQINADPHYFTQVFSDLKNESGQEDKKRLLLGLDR
# C2C12 statin: suppression of simvastatin myotoxicity; rescue of ATP level, % at 7.49 µM; 330,000 compounds, 0.78% hits; C2C12 myotubes + simvastatin, ATP luminescence, 48 h; scaled: DMSO 0, geranylgeraniol control 100; AID 602340;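 active = mean ATP rescue above about 67%, or every replicate alone reaching that limit, limit read from the data, passing the limit was not always enough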;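 note: myotubes were challenged with 10 µM simvastatin during compound exposure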
# dFosB activator: mouse delta FosB homodimer activation. purified delta FosB, TAMRA-CDK5 oligo fluorescence polarization; percent of positive-control signal above neutral wells. activation, % at 25 µM. 340,000 compounds, 0.99% hits. AID 493131;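 active = mean activation above about 17%, with every replicate also reaching it, limit read from the data, passing the limit was not always enough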
# CAL PDZ FP-1: inhibitors of human CAL PDZ peptide binding; 300,000 compounds, 0.92% hits; purified CAL PDZ, TMR-peptide fluorescence polarization, 1 h; AID 602252; inhibition, % at 24.9 µM;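 active = mean inhibition of at least 30% with at least half of replicates also reaching 30%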;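 note: 0% = DMSO neutral control and 100% = excess unlabeled competitor peptide PRC23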
# CAL PDZ FP-2: blocks peptide binding to human CAL PDZ domain; inhibition, % at 20 µM; AID 504414; 330,000 compounds, 0.02% hits; Q9HD26; purified CAL PDZ, TMR-peptide fluorescence polarization, 1 h;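 active = highest replicate inhibition of at least 40%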;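 note: plate controls were DMSO neutral control wells for no effect and unlabeled competitor peptide control wells for full effect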
#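 Read-out basis: mP drop reported as inhibition | Assay system: Tagged CAL PDZ protein CerCALP, purified | Benchmarks: Unlabelled peptide for full inhibition, DMSO wells as neutral | Schedule: 1 h incubation at room temperature before polarization reading | Buffer or medium: Sodium phosphate/NaCl buffer pH 7.4 with TCEP, IgG, Thesit | Doses: Single point, 20 µM | Measured by: Fluorescence polarization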
# Active calls of the source: *; . = no result shown. Rows were chosen to be rich in hits. Some 2% of all compounds tested hit in one or more screens of this group.
SMILES,S100A4 MyoIIA,CDK5 inh,C2C12 statin,dFosB activator,CAL PDZ FP-1,CAL PDZ FP-2
O=C1NC(=O)N(c2ccccc2F)C(=O)/C1=C/c1ccc(Sc2nc3ccccc3[nH]2)o1,170.7*,-1.3,.,26.7*,-4.8,-4.1
C[n+]1ccc(-c2ccccc2)c2ccccc21,-7.3,-0.2,-135.3,2.6,-3.5,-1.9
COc1cc(OC)c(OC)cc1/C=C1/C(=O)NC(=O)N(Cc2ccccc2)C1=O,13.5,-3.8,.,-13.2,.,0.5
Cc1ccc(OCC(=O)N2CCN(CC3CC4C=CC3C4)CC2)cc1 (stereo not given),.,0.1,4.2,-2.5,0.3,-0.4
CC1CN(O)C2CCc3nonc3C12O (stereo not given),.,-1.3,.,16.2*,0.9,-1.0
COc1cc2c(cc1O)C[C@H]1NCCc3cc4c(c-2c31)OCO4,2.8,3.6,19.9,24.4*,0.9,-0.9
COC(=O)c1nc(-c2ccc3c(n2)C(=O)C(N)=C(OC)C3=O)c(N)c(-c2ccc(OC)c(OC)c2O)c1C,-6.6,-1.4,31.7,-14.6,4.9,-3.5
O=C(CN1CCCCC1)NCC(=O)Nc1ccc(Br)cc1C(=O)c1ccccc1,.,0.5,.,-6.9,-7.4,-0.6
CC(=NCc1cccnc1)c1c(O)n(-c2ccc(Cl)cc2)c(=O)[nH]c1=O,-9.1,-0.1,.,11.7,45.5*,-0.3
CCn1c(O)c(/C=N/NC(=O)c2ccccc2)c(=O)[nH]c1=S,-58.9,0.5,.,0.8,74.2*,-0.3
CC1CC2(O)c3nonc3CCC2N1O (stereo not given),.,1.9,6.0,9.1,1.7,-1.6
Cc1ccc(-c2nc3ccccc3c(=O)n2-c2cccc(O)c2)cc1,-4.5,-1.1,5.4,-11.8,57.5*,-2.7
CC(C)C(=O)N1CCN(CCN=Cc2c(O)n(C)c(=O)n(C)c2=O)CC1,.,-1.5,-10.2,0.3,1.5,0.4
COc1cc(C2SCC(=O)Nc3c2c(=O)[nH]n3C2CCCCCC2)cc(OC)c1OC (stereo not given),.,0.5,.,-7.7,-2.2,-1.5
CCCCC1(CCO)C(=O)NC(=S)NC1=O,-18.0,-0.4,-12.8,-4.6,2.4,0.6
COC(=O)C1=C(c2ccc(OC)c(OC)c2)C[C@@H]2CC[C@H]1N2C(=O)N1CCC(C)CC1,0.6,0.9,-2.3,1.7,40.9*,-3.7
Cc1cccc(CS(=O)(=O)Cc2ccc(C(=O)N3CCC4(CC3)OCCO4)o2)c1,.,-0.4,-16.7,-8.7,-5.8,-1.0
Cc1cccc(S(=O)(=O)N2[C@@H]3c4ccc(-c5ccncc5)c(=O)n4C[C@H]2[C@H](CO)[C@H]3C(=O)O)c1,-38.4,.,13.4,.,.,.
CN(C)c1ccc(/C=C/c2cc[n+](C)c3ccccc23)cc1,-7.5,11.6,-57.9,93.4*,15.0,-0.1
CC1CCCN(c2ccc(C(=O)N3CCC4(CC3)OCCO4)cc2[N+](=O)[O-])C1 (stereo not given),5.3,0.5,0.3,-5.7,-3.6,0.4
c1ccc2c(c1)[IH]c1ccccc1-2,0.7,2.1,-113.7,32.8*,.,-5.7
O=C1NC(=O)N(c2ccccc2)C(=O)/C1=C/c1ccc(Sc2ccccc2)o1,.,-0.1,.,-9.5,-3.4,.
O=C(O)[C@H]1[C@H](CO)[C@H]2Cn3c(ccc(-c4cccc(F)c4)c3=O)[C@@H]1N2CCc1ccccc1,8.5,.,-217.7,.,.,.
COc1ccccc1C1CC2CCC(C1OC(C)=O)N2Cc1ccccc1 (stereo not given),-13.6,0.9,5.8,-6.3,-3.5,-0.5
CCOC(=O)C1CCCN(c2ccc([N+](=O)[O-])c3nonc23)C1 (stereo not given),169.9*,1.1,.,-97.3,3.7,4.2
SMILES,S100A4 MyoIIA,CDK5 inh,C2C12 statin,dFosB activator,CAL PDZ FP-1,CAL PDZ FP-2
CCC1(c2ccc(C)cc2)C(=O)NC(=S)NC1=O,1.3,.,.,.,.,.
CCCCC1(CN2CCCC2=O)C(=O)NC(=O)NC1=O,.,1.2,106.4*,4.0,-0.2,-0.3
COc1ccc(CC2NCC(O)C2OC(C)=O)cc1 (stereo not given),18.3,0.8,113.8*,0.2,4.5,0.5
CC(=O)OC1N=C(c2ccccc2)c2cc(Br)ccc2NC1=O (stereo not given),.,-0.5,-2.6,-4.6,1.9,-0.1
Cc1nc2ccc(Cl)cc2c(=O)n1-c1ccc([N+](=O)[O-])cc1,1.4,-1.7,9.5,-5.7,75.0*,.
Cc1cc(C)n2nc(SCC(=O)N3CCC4(CC3)OCCO4)nc2n1,.,0.0,3.0,0.5,1.6,0.3
Cc1ccnc(NC(=O)CCCc2ccc(N(CCCl)CCCl)cc2)n1,0.1,1.0,1.2,-1.2,51.2*,14.6
O=C(CCN1CCOCC1)NCC(=O)Nc1ccc(Br)cc1C(=O)c1ccccc1,.,-1.9,8.9,-4.5,35.6*,-2.4
c1ccc2oc(N3CCNCC3)nc2c1,.,-0.5,24.6,-8.5,.,0.2
COC(=O)C1=C(c2ccc(OC)c(OC)c2)C[C@@H]2CC[C@H]1N2C(=O)N1CCOCC1,-0.1,1.5,-12.8,-15.2,-0.9,-0.3
CCCCn1c(O)c(C(C)=NC(C)c2ccccc2)c(=O)[nH]c1=O (stereo not given),.,0.4,17.8,-3.7,-5.1,-0.5
O=C(Cc1cccnc1)N1CCCCN2[C@@H](CO)[C@@H](c3ccc(C#CC4(O)CCCC4)cc3)[C@@H]2C1,98.0*,.,-5.3,.,.,.
O=C(Cc1cccnc1)N1CCCCN2[C@H](CO)[C@H](c3ccc(C#CC4(O)CCCC4)cc3)[C@@H]2C1,-1.7,.,7.8,.,.,.
Cc1nc2ccccc2c(=O)n1-c1ccc([N+](=O)[O-])cc1,1.2,-0.9,1.7,6.6,-2.8,.
CCOC(=O)[C@]12Cc3ccccc3[C@H]1N(C(C)C)C(=O)c1cc(OC)ccc12,-8.6,.,.,.,.,.
COc1cc(OC)c(OC)cc1/C=C1\C(=O)NC(=O)N(Cc2ccccc2)C1=O,36.0,-5.7,6.0,-5.7,67.0*,0.1
O=C1NC(=O)N(c2cccc(Cl)c2)C(=O)/C1=C\c1ccc(Sc2nc3ccccc3[nH]2)o1,-89.8,3.0,.,48.9*,-1.3,-3.4
CCN1/C(=C\C=C\C2=[N+](CC)c3ccccc3C2(C)C)C(C)(C)c2ccccc21,.,23.7,-251.4,52.5*,-67.6,-42.0
Cc1cccc(NC2=NCCCS2)c1C,.,1.0,10.9,-2.9,-1.2,-1.6
OC(CN1CC=C(c2ccccc2)CC1)c1ccccc1 (stereo not given),-0.7,-0.2,84.1*,-1.0,-2.7,-1.2
Cc1cc(/C=C2\C(=O)NC(=O)N(Cc3ccccc3)C2=O)c(C)n1C1CC1,18.5,0.4,.,42.9*,-4.6,-1.1
CCc1nc2ccccc2c(=O)n1-c1ccc2ccccc2c1,.,-0.4,122.5*,-1.6,-6.2,-2.2
CC1CN=C(Nc2ccc(F)c(Cl)c2)S1 (stereo not given),-0.4,0.0,.,-4.4,54.2*,0.4

# Compound activity deposited in PubChem by Broad Institute.
